How the values were obtained:
pAkt in SNU‐1 cells = assay: HTRF assay of downstream phosphorylation, pAkt in SNU-1; format: cell-based; conditions: Homo sapiens, SNU1, read-out: pAkt IC50
Procedure, shortened: (§1)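 Test compound was given as a 3-fold 8-point series, top 330 μM final, 1 % DMSO, for 1 h. EGF at 3 nM final was then added for 15 min. Cells were lysed 30 min at room temperature. TR-FRET antibody detection followed after 20 h at room temperature; read-out gave IC50.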

tErk in A375 cells = assay: HTRF assay, tErk in A375; format: cell-based; conditions: Homo sapiens, A-375, read-out: tErk IC50
NCI‐H441 (G12 V) = assay: CellTiter-Glo cell viability assay, NCI-H441; format: cell-based; conditions: Homo sapiens, NCI-H441, 72 h, read-out: Cellular activity IC50, NCI‐H441 (G12 V)
Procedure, shortened: (§2)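 Cells seeded, then held 24 h at 37 °C/5 % CO2 before test compound in DMSO was added at various concentrations. Plates were incubated a further 72 h at 37 °C, 5 % CO2, humidified. Controls were DMSO vehicle and 10 μM staurosporine. CellTiter-Glo reagent was added at equal volume to the medium, then 2 min shaking and 10 min at room temperature before luminescence (ATP) reading. IC50 from dose-response fit; plates accepted only if Z' ≥0.5, from 16 control values each.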

K‐Ras wild type protein = K‐Ras wild type protein (Homo sapiens, UniProt P01116); assay: Nucleotide exchange assay; format: biochemical
Procedure, shortened: (§3)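 SOS1 (final 30.2 nM for G12D, 4.6 nM for wild type) and GTP (1 μM final) follow. Incubated overnight at room temperature, then GDP detection reagent for 1 h. Luminescence read; IC50 from sigmoidal curves.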

[1] = tested on: Ras mutant tumor cell lines; assay: Tumor cell assays, all tested cell lines; format: cell-based; conditions: read-out: IC50 values for all tested cell lines
Procedure, shortened: as §2

K‐Ras(G12D) = K‐Ras(G12D) (Homo sapiens, UniProt P01116, G12D); assay: Nucleotide exchange assay; format: biochemical
Procedure, shortened: as §3

pErk in A375 cells = assay: HTRF assay of downstream phosphorylation, pErk in A375; format: cell-based; conditions: Homo sapiens, A-375, read-out: pErk IC50
tErk in SNU‐1 cells = assay: HTRF assay, tErk in SNU-1; format: cell-based; conditions: Homo sapiens, SNU1, read-out: tErk IC50
Procedure, shortened: as §1

[2] = Control assay for nucleotide exchange assay; conditions: 3 mM compound; percent of control
tAkt in SNU‐1 cells = assay: HTRF assay, tAkt in SNU-1; format: cell-based; conditions: Homo sapiens, SNU1, read-out: tAkt IC50
Procedure, shortened: as §1

H358 (G12 C) = assay: CellTiter-Glo cell viability assay, H358; format: cell-based; conditions: Homo sapiens, NCI-H358, 72 h, read-out: Cellular activity IC50, H358 (G12 C)
Procedure, shortened: as §2

pAkt in A375 cells = assay: HTRF assay of downstream phosphorylation, pAkt in A375; format: cell-based; conditions: Homo sapiens, A-375, read-out: pAkt IC50
SNU‐1 (G12D) = assay: CellTiter-Glo cell viability assay, SNU-1; format: cell-based; conditions: Homo sapiens, SNU1, 72 h, read-out: Cellular activity IC50, SNU‐1 (G12D)
Procedure, shortened: as §2

HCT15 (G13D) = assay: CellTiter-Glo cell viability assay, HCT15; format: cell-based; conditions: Homo sapiens, HCT-15, 72 h, read-out: Cellular activity IC50, HCT15 (G13D)
Procedure, shortened: as §2

tAkt in A375 cells = assay: HTRF assay, tAkt in A375; format: cell-based; conditions: Homo sapiens, A-375, read-out: tAkt IC50
A549 (G12S) = assay: CellTiter-Glo cell viability assay, A549; format: cell-based; conditions: Homo sapiens, A549, 72 h, read-out: Cellular activity IC50, A549 (G12S)
Procedure, shortened: as §2

[3] = Stability in cell culture medium; format: in vitro ADME; conditions: for stability in cell culture medium: 24 h
pErk in SNU‐1 cells = assay: HTRF assay of downstream phosphorylation, pErk in SNU-1; format: cell-based; conditions: Homo sapiens, SNU1, read-out: pErk IC50
Procedure, shortened: as §1

K‐Ras4B = K‐Ras4B (Homo sapiens, UniProt P01116); assay: NMR titration experiments; format: binding
Procedure, shortened: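 GDP-bound K-Ras4B was titrated with test compound and followed by NMR chemical shift perturbation; KD derived from the titration.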

(GDP)K‐Ras4B = (GDP)K‐Ras4B (Homo sapiens, UniProt P01116); assay: MST; format: binding
[4] = Stability in human plasma solution; format: in vitro ADME; conditions: over 24 h
(GTP)K‐Ras4B = (GTP)K‐Ras4B (Homo sapiens, UniProt P01116); assay: MST; format: binding
Chain of (GTP)K‐Ras4B (P01116 1-188 isoform P01116-2): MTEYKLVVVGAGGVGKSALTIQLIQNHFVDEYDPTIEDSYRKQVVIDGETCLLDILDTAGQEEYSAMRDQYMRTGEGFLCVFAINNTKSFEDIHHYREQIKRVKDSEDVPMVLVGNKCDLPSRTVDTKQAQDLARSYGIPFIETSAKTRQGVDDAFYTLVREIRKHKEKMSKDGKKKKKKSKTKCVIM

Chain of K‐Ras wild type protein (P01116 1-188 isoform P01116-2): as above
Chain of K‐Ras4B (P01116 1-188 isoform P01116-2): as above
Chain of K‐Ras(G12D) (P01116 1-188 isoform P01116-2 G12D): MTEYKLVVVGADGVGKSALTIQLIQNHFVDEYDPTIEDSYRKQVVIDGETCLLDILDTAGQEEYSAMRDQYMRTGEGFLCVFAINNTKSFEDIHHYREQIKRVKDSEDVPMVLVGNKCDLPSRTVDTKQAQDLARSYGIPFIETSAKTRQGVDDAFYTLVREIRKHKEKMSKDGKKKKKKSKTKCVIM
Chain of (GDP)K‐Ras4B (P01116 1-188 isoform P01116-2): as the sequence (P01116 1-188 isoform P01116-2) above

IC50 (K‐Ras wild type protein) [µM] | IC50 (K‐Ras(G12D)) [µM] | IC50 (H358 (G12 C)) [µM] | IC50 (SNU‐1 (G12D)) [µM] | IC50 (HCT15 (G13D)) [µM] | IC50 (A549 (G12S)) [µM] | SMILES | IC50 (NCI‐H441 (G12 V)) [µM] | WT %CRTL (3 mM) [2] [%] | also measured
1040 ± 427 | 413 ± 28 | 33.7 ± 0.6 | 23.7 ± 14.4 | 17.6 ± 13.4 | 28.7 ± 4.7 | Oc1ccc(C(=NNc2ccc(F)cc2)c2ccc(O)cc2)cc1 [7 c, 4,4′‐((2‐(4‐Fluorophenyl)hydrazinylidene)‐methylene)diphenol] | 24.7 ± 8.3 | 83 | IC50 (pAkt in SNU‐1 cells): 95.3 µM; IC50 (tErk in A375 cells): 491 µM; IC50 [1]: 20 to 30 µM; IC50 (pErk in A375 cells): 415 µM; IC50 (tErk in SNU‐1 cells): > 550 µM; IC50 (tAkt in SNU‐1 cells): > 1000 µM; IC50 (pAkt in A375 cells): > 1000 µM; IC50 (tAkt in A375 cells): > 1000 µM; cell culture medium stability [3]: 2.2%; IC50 (pErk in SNU‐1 cells): 455 µM
1070 ± 312 | 628 ± 170 | 15.1 ± 1.2 | 16.7 ± 1.9 | 12.5 ± 1.4 | 11.9 ± 0.7 | Oc1ccc(C(=NNc2ccc(C(F)(F)F)cc2)c2ccc(O)cc2)cc1 [7 e, 4,4′‐((2‐(4‐(Trifluoromethyl)phenyl)‐hydrazinylidene)methylene)diphenol] | 13.4 ± 2.7 | 90 | IC50 (pAkt in SNU‐1 cells): 431 µM; IC50 (tErk in A375 cells): > 1000 µM; IC50 (pErk in A375 cells): > 1000 µM; IC50 (tErk in SNU‐1 cells): > 1000 µM; IC50 (tAkt in SNU‐1 cells): > 1000 µM; IC50 (pAkt in A375 cells): > 1000 µM; IC50 (tAkt in A375 cells): > 1000 µM; stability in cell culture medium [3]: completely stable; IC50 (pErk in SNU‐1 cells): 520 µM
2610 ± 225 | 1910 ± 98 |  | 71.1 ± 11.3 |  | 67 ± 1.8 | Oc1ccc(C(=NNc2ccccn2)c2ccc(O)cc2)cc1 [7 f, 4,4′‐((2‐(Pyridin‐2‐yl)hydrazinylidene)‐methylene)diphenol] | 65.8 ± 37.3 | 98 | 
1620 ± 565 | 1290 ± 307 | 161 ± 9 | 154 ± 30 | 219 ± 43 | 184 ± 12 | COc1ccc(S(=O)(=O)NN=C(c2ccc(O)cc2)c2ccc(O)cc2)cc1 [8 b, N′‐(bis(4‐hydroxyphenyl)methylene)‐4‐methoxybenzenesulfonohydrazide] | 260 ± 45 | 89 | 
2220 ± 519 | 850 ± 120 | 82.8 ± 8.4 | 88.7 ± 23.9 | 96.6 ± 14.5 | 91.8 ± 7.4 | O=S(=O)(NN=C(c1ccc(O)cc1)c1ccc(O)cc1)c1ccc(Br)cc1 [8 d, N′‐(bis(4‐hydroxyphenyl)methylene)‐4‐bromobenzenesulfonohydrazide] | 105 ± 8 | 93 | 
298 ± 196 | 255 | 49.2 ± 0.9 | 46.8 ± 1.7 | 51.1 ± 1.2 | 49.8 ± 2.1 | O=[N+]([O-])c1ccc(S(=O)(=O)NN=C(c2ccc(O)cc2)c2ccc(O)cc2)cc1 [8 e, N′‐(bis(4‐hydroxyphenyl)methylene)‐4‐nitrobenzenesulfonohydrazide] | 58.4 ± 6.9 |  | 
1500 ± 572 | > 3000 | > 30 | > 30 | > 30 | > 30 | N#Cc1ccc(S(=O)(=O)NN=C(c2ccc(O)cc2)c2ccc(O)cc2)cc1 [8 g, N′‐(bis(4‐hydroxyphenyl)methylene)‐4‐cyanobenzenesulfonohydrazide] | > 30 | 86 | 

Continued, molecule first:

SMILES | IC50 (K‐Ras wild type protein) [µM] | IC50 (K‐Ras(G12D)) [µM] | IC50 (H358 (G12 C)) [µM] | IC50 (SNU‐1 (G12D)) [µM] | IC50 (HCT15 (G13D)) [µM] | IC50 (A549 (G12S)) [µM] | IC50 (NCI‐H441 (G12 V)) [µM] | WT %CRTL (3 mM) [2] [%] | also measured
Oc1ccc(C(=NNc2ccc(Cl)cc2)c2ccc(O)cc2)cc1 [7 d, 4,4′‐((2‐(4‐Chlorophenyl)hydrazinylidene)‐methylene)diphenol] | 1300 ± 417 | 475 | 40.2 ± 1 | 31.2 ± 6.8 | 27.4 ± 4.5 | 30.1 ± 9 | 29.3 ± 4.1 | 84 | IC50 [1]: 20 to 30 µM; cell culture medium stability [3]: 0.4%
O=S(=O)(NN=C(c1ccc(O)cc1)c1ccc(O)cc1)c1ccccc1 [8 a, N′‐(bis(4‐hydroxyphenyl)methylene)benzene‐sulfonohydrazide] | 1030 ± 371 | 1310 ± 389 | 109 ± 3 | 92.1 ± 12 | 113 ± 13 | 105 ± 2 | 157 ± 54 | 91 | 
O=S(=O)(NN=C(c1ccc(O)cc1)c1ccc(O)cc1)c1ccc(Cl)cc1 [8 c, N′‐(bis(4‐hydroxyphenyl)methylene)‐4‐chlorobenzenesulfonohydrazide] | 1050 ± 405 | 583 ± 146 | 69.8 ± 2.4 | 81 ± 26.3 | 85 ± 9.2 | 71.3 ± 6.5 | 102 ± 16 | 91 | IC50 (pAkt in SNU‐1 cells): 96.6 µM; IC50 (tErk in A375 cells): 255 µM; IC50 (pErk in A375 cells): 203 µM; IC50 (tErk in SNU‐1 cells): > 875 µM; IC50 (tAkt in SNU‐1 cells): 586 µM; IC50 (pAkt in A375 cells): > 1000 µM; IC50 (tAkt in A375 cells): > 1000 µM; IC50 (pErk in SNU‐1 cells): 240 µM
O=S(=O)(NN=C(c1ccc(O)cc1)c1ccc(O)cc1)c1ccc(OC(F)(F)F)cc1 [8 f, N′‐(bis(4‐hydroxyphenyl)methylene)‐4‐(trifluoromethoxy)benzenesulfonohydrazide] | 1650 ± 731 | 858 ± 55 | 104 ± 3 | 110 ± 24 | 112 ± 10 | 111 ± 10 | 179 ± 43 | 92 | 
O=C(c1ccc(O)cc1)c1ccc(O)cc1 [compound 9, 4,4’‐Dihydroxybenzophenone, reference compound] | 1330 ± 104 | 1210 ± 116 |  | 187 ± 19 |  | > 300 | > 300 |  | Kd (K‐Ras4B): 9100 ± 3900 µM
O=C(NN=C(c1ccc(O)cc1)c1ccc(O)cc1)c1ccccc1 [compound 10, N′‐(Bis(4‐hydroxyphenyl)methylene)‐benzohydrazide] | > 3000 | > 3000 |  | 173 ± 1 |  | 112 ± 3 | 158 ± 3 | 93 | 
Oc1ccc(C(=NOCc2ccccc2)c2ccc(O)cc2)cc1 [compound 11, Bis(4‐hydroxyphenyl)methanone‐O‐benzyl oxime] | 1330 ± 343 | 431 ± 22 | 58.6 ± 0.5 | 41.7 ± 4.2 | 43.9 ± 1.8 | 54.3 ± 3.6 | 62.2 ± 4.8 | 98 | Kd ((GDP)K‐Ras4B): 89 µM; IC50 (pAkt in SNU‐1 cells): 47.7 µM; IC50 (tErk in A375 cells): 77.2 µM; IC50 (pErk in A375 cells): 48.8 µM; IC50 (tErk in SNU‐1 cells): > 1000 µM; IC50 (tAkt in SNU‐1 cells): 475 µM; IC50 (pAkt in A375 cells): > 1000 µM; stability in human plasma solution [4]: 92%; IC50 (tAkt in A375 cells): 749 µM; stability in cell culture medium [3]: completely stable; IC50 (pErk in SNU‐1 cells): 218 µM; Kd ((GTP)K‐Ras4B): 602 µM
O=C(c1nc2cccc(O)c2[nH]1)c1cc2cccc(O)c2o1 [compound 12, (7‐Hydroxy‐1H‐benzimidazol‐2‐yl)‐(7‐hydroxybenzofuran‐2‐yl)methanon] | 1100 ± 381 | 340 ± 72 | 37.7 ± 1.3 | 34.5 ± 2.1 | 37.7 ± 0.4 | 45.3 ± 1.5 | 47.4 ± 3 | 75 | Kd ((GDP)K‐Ras4B): 59 µM; Kd (K‐Ras4B): 500 ± 100 µM; fold stronger binding to K‐Ras4B than DHBP (K‐Ras4B; NMR titration KD ratio versus DHBP): 18 fold; Kd ((GTP)K‐Ras4B): 34 µM
O=C(c1nc2cc(O)ccc2[nH]1)c1cc2cccc(O)c2o1 [compound 13, (5‐Hydroxy‐1H‐benzo[d]imidazol‐2‐yl)(7‐hydroxybenzofuran‐ 2‐yl)methanone] | 334 ± 5 | 409 ± 32 |  | 52.7 ± 0.3 |  |  | 54.5 ± 0.2 |  | 

Reference: PMC9826232 (Chemmedchem, 2022)
